In brackets after ≈: the same amount, converted by molar mass. Activity calls are given as the source filed them. The calls are words filed in the database; no cut-off is given here.
Experiments:
Cytochrome P450 2D6 = Cytochrome P450 2D6 (Homo sapiens, UniProt P10635); assay: Inhibition of CYP2D6 (unknown origin); type: ADME
Mus musculus [1] = assay: In vivo inhibition of EZH2 in mouse xenografted with human KARPAS422 cells harboring EZH2 Y641N mutant assessed as reduction in H3K27me3 level in tumor at 300 mg/kg, po bid measured 4 hrs post last dose on day 9 relative to control; type: functional; details: KARPAS-422, po
How it was run: (§1)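 Mice bearing Karpas-422 (EZH2 Y641N) xenografts were dosed with crystalline suspension orally twice daily (7 h/17 h) or subcutaneously once daily. Tumors were collected on day 9, 4 h after the last dose, for H3K27me3 quantification.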

[2] = molecular target: T1, Histone-lysine N-methyltransferase EZH2 (Homo sapiens, UniProt Q15910)
Target sequence in this assay (Q15910 whole entry, looked up): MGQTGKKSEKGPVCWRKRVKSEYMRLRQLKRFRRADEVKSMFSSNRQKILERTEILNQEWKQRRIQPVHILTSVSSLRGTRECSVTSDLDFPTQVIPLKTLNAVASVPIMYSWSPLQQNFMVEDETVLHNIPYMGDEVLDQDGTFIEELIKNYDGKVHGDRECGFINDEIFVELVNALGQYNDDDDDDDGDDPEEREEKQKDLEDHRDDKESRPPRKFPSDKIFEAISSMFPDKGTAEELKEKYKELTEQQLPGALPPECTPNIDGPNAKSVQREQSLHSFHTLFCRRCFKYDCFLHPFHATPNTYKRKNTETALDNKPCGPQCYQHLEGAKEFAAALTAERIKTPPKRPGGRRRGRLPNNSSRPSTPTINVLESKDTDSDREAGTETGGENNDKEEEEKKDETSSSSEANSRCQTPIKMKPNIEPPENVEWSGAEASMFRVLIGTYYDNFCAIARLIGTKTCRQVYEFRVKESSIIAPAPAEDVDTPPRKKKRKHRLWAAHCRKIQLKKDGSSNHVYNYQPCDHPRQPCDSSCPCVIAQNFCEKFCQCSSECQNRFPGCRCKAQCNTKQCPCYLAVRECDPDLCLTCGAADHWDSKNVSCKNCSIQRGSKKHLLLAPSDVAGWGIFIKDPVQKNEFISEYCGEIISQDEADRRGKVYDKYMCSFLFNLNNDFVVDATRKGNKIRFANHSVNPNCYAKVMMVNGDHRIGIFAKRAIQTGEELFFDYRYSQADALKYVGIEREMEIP

KARPAS-422 [3] = assay: Antitumor activity against human KARPAS422 cells harboring EZH2 Y641N mutant xenografted in mouse assessed as decrease in tumor growth at 100 mg/kg, po bid; type: functional, organism-based
[4] = Lipophilicity, log D of the compound at pH 7.4; details: buffer, pH 7.4, logD
[5] = Thermodynamic solubility in water at 25 degC using crystalline form; type: physicochemical; details: read-out: Therm_solubility
Salmonella typhimurium = assay: Mutagenicity in Salmonella typhimurium by Ames assay; type: toxicity; details: salmonella enterica subsp. enterica serovar typhimurium
[6] = Kinetic solubility of the compound; type: physicochemical; details: read-out: Kinetic_solubility
[7] = Passive permeability in MDCK cells at 2 uM after 90 mins by LC-MS/MS analysis; type: ADME, cell-based, Canis lupus familiaris; details: dog, MDCK; read-out: permeability
How it was run: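 Low-efflux MDCK cells (MDCK-LE) on 96-well inserts, used on day 4. Monodirectional transport of 2 μM drug in transport buffer with 0.1% DMSO at 37 °C. Donor and receiver sampled at 0 and 90 min for LC−MS/MS. Donor pH 6.5 and 7.4, receiver pH 7.4.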

Mus musculus [8] = assay: In vivo inhibition of EZH2 in mouse xenografted with human KARPAS422 cells harboring EZH2 Y641N mutant assessed as reduction in H3K27me3 level in tumor at 100 mg/kg, po bid measured 4 hrs post last dose on day 9 relative to control; type: functional; details: KARPAS-422, po; how it was run: as §1
Mus musculus [9] = assay: Time at which free plasma concentration stays above antiproliferative KARPAS422 cells IC90 level in mouse xenografted with human KARPAS422 cells at 300 mg/kg, po bid
[10] = molecular target: T1, Histone-lysine N-methyltransferase EZH2; assay: Binding affinity to EZH2 (unknown origin)
Target sequence in this assay (Q15910 whole entry): as the sequence (Q15910 whole entry, looked up) above

[11] = molecular target: Histone-lysine N-methyltransferase EZH2 (Homo sapiens, UniProt Q15910, Y641N); assay: Inhibition of EZH2 Y641N mutant (unknown origin) using oligonucleosomes as substrate after 60 mins in presence of [3H]SAM by scintillation counting analysis
Sequence of Histone-lysine N-methyltransferase EZH2 (Homo sapiens, UniProt Q15910, Y641N) (Q15910 whole entry Y641N): as the sequence (Q15910 whole entry, looked up) above, with Y641N counted along it

KARPAS-422 [12] = assay: Antiproliferative activity against human KARPAS422 cells after 72 hrs by resazurin assay; type: functional, cell-based; details: Homo sapiens, KARPAS-422, 72 h
KARPAS-422 [13] = assay: Antitumor activity against human KARPAS422 cells harboring EZH2 Y641N mutant xenografted in mouse assessed as decrease in tumor regression at 100 mg/kg, sc qd measured 40 days post treatment termination on day 31; type: functional, organism-based
Mus musculus [14] = assay: In vivo inhibition of EZH2 in mouse xenografted with human KARPAS422 cells harboring EZH2 Y641N mutant assessed as reduction in H3K27me3 level in tumor at 100 mg/kg, sc qd measured 4 hrs post last dose on day 9 relative to control; type: functional; details: KARPAS-422, sc; how it was run: as §1
[15] = molecular target: T2, Histone-lysine N-methyltransferase EZH1 (Homo sapiens, UniProt Q92800); assay: Binding affinity to EZH1 (unknown origin)
T2 sequence (Q92800 whole entry): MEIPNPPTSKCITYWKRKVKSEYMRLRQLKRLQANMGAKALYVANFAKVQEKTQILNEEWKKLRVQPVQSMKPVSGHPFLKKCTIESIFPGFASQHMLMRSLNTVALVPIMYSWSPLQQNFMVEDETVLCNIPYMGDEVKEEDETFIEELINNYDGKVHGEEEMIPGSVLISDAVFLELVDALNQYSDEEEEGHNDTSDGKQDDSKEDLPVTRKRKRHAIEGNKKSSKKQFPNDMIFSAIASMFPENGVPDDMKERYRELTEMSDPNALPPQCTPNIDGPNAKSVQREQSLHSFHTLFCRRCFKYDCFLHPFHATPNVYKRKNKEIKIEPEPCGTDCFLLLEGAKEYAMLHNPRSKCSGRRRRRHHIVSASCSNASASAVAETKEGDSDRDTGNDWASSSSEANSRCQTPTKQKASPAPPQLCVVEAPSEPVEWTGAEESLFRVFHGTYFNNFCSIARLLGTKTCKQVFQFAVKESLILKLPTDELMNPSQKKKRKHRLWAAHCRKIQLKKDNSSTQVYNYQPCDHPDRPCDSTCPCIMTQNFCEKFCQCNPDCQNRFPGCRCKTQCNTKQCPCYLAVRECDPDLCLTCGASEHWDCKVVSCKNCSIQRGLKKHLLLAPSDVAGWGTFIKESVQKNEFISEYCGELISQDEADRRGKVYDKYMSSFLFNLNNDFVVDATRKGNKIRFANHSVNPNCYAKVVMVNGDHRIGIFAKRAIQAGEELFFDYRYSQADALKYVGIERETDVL

Cytochrome P450 2C8 = molecular target: T3, Cytochrome P450 2C8 (Homo sapiens, UniProt P10632); assay: Inhibition of CYP2C8 (unknown origin); type: ADME
T3 sequence (P10632 whole entry): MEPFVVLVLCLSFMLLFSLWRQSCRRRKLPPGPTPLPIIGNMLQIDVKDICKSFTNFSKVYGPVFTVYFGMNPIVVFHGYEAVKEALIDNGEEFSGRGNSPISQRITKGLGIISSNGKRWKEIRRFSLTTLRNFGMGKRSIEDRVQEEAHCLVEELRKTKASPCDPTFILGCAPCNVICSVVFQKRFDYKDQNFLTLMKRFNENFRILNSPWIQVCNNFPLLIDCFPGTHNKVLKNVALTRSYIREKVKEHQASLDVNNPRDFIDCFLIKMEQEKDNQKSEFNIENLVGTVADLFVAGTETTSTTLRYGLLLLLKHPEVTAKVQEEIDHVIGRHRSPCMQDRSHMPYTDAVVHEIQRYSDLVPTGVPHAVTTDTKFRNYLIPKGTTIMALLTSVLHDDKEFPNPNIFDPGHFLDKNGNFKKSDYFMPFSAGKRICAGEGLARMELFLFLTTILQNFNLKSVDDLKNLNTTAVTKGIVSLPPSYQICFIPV

Mus musculus [16] = assay: Toxicity in mouse xenografted with human KARPAS422 cells harboring EZH2 Y641N mutant assessed as change in body weight at 100 to 300 mg/kg, po bid; type: organism-based; details: in vivo
[17] = Clearance in rat hepatocytes assessed per million cells; type: ADME, cell-based, Hepatocyte; details: read-out: CLH
[18] = tested on: Histone-lysine N-methyltransferase EZH2 (Homo sapiens), Q15910 [Y641N]
Sequence of Histone-lysine N-methyltransferase EZH2 (Homo sapiens), Q15910 [Y641N] (Q15910 whole entry Y641N): as the sequence (Q15910 whole entry, looked up) above, with Y641N counted along it

[19] = Clearance in rat at 2 mg/kg, iv; type: ADME, organism-based; details: in vivo

Sequence of Cytochrome P450 2D6 (P10635 whole entry): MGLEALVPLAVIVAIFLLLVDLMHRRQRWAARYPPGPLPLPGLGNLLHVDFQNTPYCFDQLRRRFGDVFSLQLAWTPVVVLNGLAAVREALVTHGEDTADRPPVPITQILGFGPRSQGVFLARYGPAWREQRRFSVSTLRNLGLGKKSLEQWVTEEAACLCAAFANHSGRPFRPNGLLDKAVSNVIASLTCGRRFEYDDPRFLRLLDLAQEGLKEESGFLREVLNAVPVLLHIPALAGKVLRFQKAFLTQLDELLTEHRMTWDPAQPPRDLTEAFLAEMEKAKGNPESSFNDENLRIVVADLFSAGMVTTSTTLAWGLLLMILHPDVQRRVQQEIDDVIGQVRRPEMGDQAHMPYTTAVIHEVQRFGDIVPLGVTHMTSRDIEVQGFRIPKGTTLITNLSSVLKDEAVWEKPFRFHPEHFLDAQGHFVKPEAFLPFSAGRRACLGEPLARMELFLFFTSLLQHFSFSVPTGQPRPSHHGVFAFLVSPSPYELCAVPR

COc1cc(C)[nH]c(=O)c1CN1CCc2c(Cl)cc([C@H](OC)C3COC3)c(Cl)c2C1=O [MEVROMETOSTAT]
IC50 (Cytochrome P450 2D6): > 30000 nM | inhibition in vivo at 300 mg/kg (Mus musculus [1]): 47.9% | T1/2 [2]: 22 h | TGI (KARPAS-422 [3]): Active | logD [4]: 1.9 | solubility thermodynamic [5]: 315 µg/mL (≈ 674 µM) | Activity (Salmonella typhimurium): Non-Toxic | solubility kinetic [6]: 538 µM (≈ 251 µg/mL) | Papp at […], 2 µM [7]: 4.8 ×10⁻⁶ cm/s | inhibition in vivo at 100 mg/kg (Mus musculus [8]): 45.4% | Time (Mus musculus [9]): 24 h | Ki [10]: < 0.1 nM | Ki [11]: < 0.1 nM | IC50 (KARPAS-422 [12]): 6 nM | IC90 (KARPAS-422 [12]): 60 nM | Activity (KARPAS-422 [13]): Active | inhibition in vivo at 100 mg/kg (Mus musculus [14]): 13.8% | Ki [15]: 70 nM | IC50 (Cytochrome P450 2C8): > 30000 nM | Activity (Mus musculus [16]): Non-Toxic | hepatocyte CLint [17]: 109 µL/min/1e6 cells | T1/2 [18]: 6 h | clearance [19]: 70 mL/min/kg

— ChEMBL document CHEMBL4024771, “Optimization of Orally Bioavailable Enhancer of Zeste Homolog 2 (EZH2) Inhibitors Using Ligand and Property-Based Design Strategies: Identification of Development Candidate …” (J Med Chem, 2018)
